Data published in ChEMBL document CHEMBL1932986, “Synthesis and in vitro antimycobacterial activity of compounds derived from (R)- and (S)-2-amino-1-butanol - The crucial role of the configuration” (Eur J Med Chem, 2012).
≈ marks a conversion by molar mass, not a printed value. Calls of active or inactive are those of the source. The calls are words filed in the database; no cut-off is given here.

How the values were obtained:
Assay type in all cases: functional
Penicillium chrysogenum = test: Antifungal activity against Penicillium chrysogenum CECT 2802 at 50 mg/ml after 72 hrs by agar diffusion test; details: for zone of inhibition at 50000 µg/mL: CECT 2802, 72 h, read-out: DIZ
In short: (§1)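 Agar diffusion: yeasts grown on yeast peptone dextrose agar and fungi on potato dextrose agar. Wells are filled with […] of compound solution in DMSO at various concentrations, and the clear-zone diameter is measured. Bracketed values give the lowest concentration (mg/ml) that produces a zone >11 mm. A first screen is run at 50 mg/ml.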

Priestia megaterium = test: Antibacterial activity against Bacillus megaterium NRRL 1353895 at 50 mg/ml after 24 hrs by agar diffusion test; details: for zone of inhibition at 50000 µg/mL: NRRL 1353895, 24 h, read-out: DIZ
In short: (§2)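 Agar diffusion: wells in agar filled with […] DMSO solution of compound at various concentrations; diameter of clear zone around application point measured. Bacteria grown 24 h at 37 °C on nutrient agar. Compounds first screened at 50 mg/ml; those active then tested at lower concentrations. Bracketed value = lowest concentration (mg/ml) giving zone >11 mm, reported only if activity retained at ≤1.25 mg/ml.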

Bacillus mycoides = test: Antibacterial activity against Bacillus mycoides DSMZ 274 at 50 mg/ml after 24 hrs by agar diffusion test; details: for zone of inhibition at 50000 µg/mL: DSMZ 274, 24 h, read-out: DIZ; in short: as §2
[1] = test system: Mycobacterium tuberculosis; test: Antimycobacterial activity against Mycobacterium tuberculosis H37Rv after 45 days
In short: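 Canetti proportion method. Compound in DMSO is added to Löwenstein–Jensen egg medium before coagulation (30 min, 85 °C), tested at three levels plus a lower one where needed. Tubes are inoculated with H37Rv at 10⁵ cells/ml and incubated 45 days at 37 °C. Colony counts versus drug-free control give percentage inhibition.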

Micrococcus luteus [2] = test: Antibacterial activity against Micrococcus luteus ATCC 9631 at 50 mg/ml after 24 hrs by agar diffusion test; details: for zone of inhibition at 50000 µg/mL: ATCC 9631, 24 h, read-out: DIZ; in short: as §2
Candida tropicalis = test: Antifungal activity against Candida tropicalis ATCC 20336 at 50 mg/ml after 72 hrs by agar diffusion test; details: for zone of inhibition at 50000 µg/mL: ATCC 20336, 72 h, read-out: DIZ; in short: as §1
Staphylococcus aureus = test: Antibacterial activity against Staphylococcus aureus NRRL B 313 at 50 mg/ml after 24 hrs by agar diffusion test; details: for zone of inhibition at 50000 µg/mL: NRRL B 313, 24 h, read-out: DIZ
In short: (§3)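 Agar diffusion: bacteria grown 24 h at 37 °C on nutrient agar. Wells in the agar are filled with […] of compound solution in DMSO at various concentrations. The diameter of the clear zone around the application point is measured. Bracketed values give the lowest concentration (mg/ml) that produces a zone >11 mm. A first screen is run at 50 mg/ml.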

Escherichia coli = test: Antibacterial activity against Escherichia coli ATCC 8739 at 50 mg/ml after 24 hrs by agar diffusion test; details: for zone of inhibition at 50000 µg/mL: ATCC 8739, 24 h, read-out: DIZ; in short: as §2
Bacillus cereus = test: Antibacterial activity against Bacillus cereus ATCC 11778 at 50 mg/ml after 24 hrs by agar diffusion test; details: for zone of inhibition at 50000 µg/mL: ATCC 11778, 24 h, read-out: DIZ; in short: as §2
Bacillus subtilis = test: Antibacterial activity against Bacillus subtilis ATCC 6633 at 50 mg/ml after 24 hrs by agar diffusion test; details: for zone of inhibition at 50000 µg/mL: ATCC 6633, 24 h, read-out: DIZ; in short: as §2
Bacillus = test: Antibacterial activity against Bacillus idosus B 241 at 50 mg/ml after 24 hrs by agar diffusion test; details: for zone of inhibition at 50000 µg/mL: B 241, 24 h, read-out: DIZ; in short: as §2
Saccharomyces cerevisiae = test: Antifungal activity against Saccharomyces cerevisiae ATCC 9763 at 50 mg/ml after 72 hrs by agar diffusion test; details: for zone of inhibition at 50000 µg/mL: ATCC 9763, 72 h, read-out: DIZ; in short: as §1
Acinetobacter johnsonii = test: Antibacterial activity against Acinetobacter johnsonii ATCC 17909 at 50 mg/ml after 24 hrs by agar diffusion test; details: for zone of inhibition at 50000 µg/mL: ATCC 17909, 24 h, read-out: DIZ; in short: as §2
Micrococcus luteus [3] = test: Antibacterial activity against Sarcina lutea ATCC 9341 at 50 mg/ml after 24 hrs by agar diffusion test; details: for zone of inhibition at 50000 µg/mL: ATCC 9341, 24 h, read-out: DIZ; in short: as §3

Row | SMILES | zone of inhibition at 50000 µg/mL (Penicillium chrysogenum) [mm] | zone of inhibition at 50000 µg/mL (Priestia megaterium) [mm] | zone of inhibition at 50000 µg/mL (Bacillus mycoides) [mm] | MIC [1] [µM] | zone of inhibition at 50000 µg/mL (Micrococcus luteus [2]) [mm] | zone of inhibition at 50000 µg/mL (Candida tropicalis) [mm] | zone of inhibition at 50000 µg/mL (Staphylococcus aureus) [mm] | zone of inhibition at 50000 µg/mL (Escherichia coli) [mm] | zone of inhibition at 50000 µg/mL (Bacillus cereus) [mm] | zone of inhibition at 50000 µg/mL (Bacillus) [mm] | zone of inhibition at 50000 µg/mL (Saccharomyces cerevisiae) [mm] | zone of inhibition at 50000 µg/mL (Acinetobacter johnsonii) [mm] | zone of inhibition at 50000 µg/mL (Micrococcus luteus [3]) [mm] | diameter of the inhibition zone (DIZ) (Priestia megaterium) | diameter of the inhibition zone (DIZ) (Candida tropicalis) | diameter of the inhibition zone (DIZ) (Staphylococcus aureus) | diameter of the inhibition zone (DIZ) (Escherichia coli) | diameter of the inhibition zone (DIZ) (Bacillus subtilis) | diameter of the inhibition zone (DIZ) (Bacillus) | diameter of the inhibition zone (DIZ) (Saccharomyces cerevisiae) | also measured
1 | CC[C@H](CO)NCc1ccc(-c2ccccc2)cc1 | 40 | 19 | 18 | > 19.6 | 17 | 18 | 20 | 28 | 15 | 18 | 18 | 20 | 17 |  |  |  |  |  |  |  | zone of inhibition at 50000 µg/mL (Bacillus subtilis): 18 mm
2 | CC[C@H](CO)N1C(=O)CCC1=O |  |  |  | > 29.2 |  |  |  |  |  |  |  |  |  | inactive | inactive | inactive | inactive | inactive | inactive | inactive | diameter of the inhibition zone (DIZ) (Penicillium chrysogenum): inactive; diameter of the inhibition zone (DIZ) (Bacillus mycoides): inactive; diameter of the inhibition zone (DIZ) (Micrococcus luteus [2]): inactive; diameter of the inhibition zone (DIZ) (Bacillus cereus): inactive; diameter of the inhibition zone (DIZ) (Acinetobacter johnsonii): inactive; diameter of the inhibition zone (DIZ) (Micrococcus luteus [3]): inactive
3 | CC[C@H](CO)NC(=S)Nc1ccccc1 |  | 13 | 12 | > 22.3 | 12 | 16 |  | 16 | 14 |  | 15 | 12 | 12 |  |  | inactive |  | inactive | inactive |  | 
4 | CC[C@@H]1COc2cc3ccccc3c(=O)n21 | 35 | 13 | 15 | 23.2 (≈ 5 µg/mL) | 15 | 20 | 12 | 0 | 18 | 15 | 11 | 10 | 13 |  |  |  |  | inactive |  |  | 
5 | CC[C@H](CO)NC(=O)c1ccc2ccccc2c1 |  |  |  | > 20.6 |  |  |  |  |  |  |  |  |  | inactive | inactive | inactive | inactive | inactive | inactive | inactive | diameter of the inhibition zone (DIZ) (Penicillium chrysogenum): inactive; diameter of the inhibition zone (DIZ) (Bacillus mycoides): inactive; diameter of the inhibition zone (DIZ) (Micrococcus luteus [2]): inactive; diameter of the inhibition zone (DIZ) (Bacillus cereus): inactive; diameter of the inhibition zone (DIZ) (Acinetobacter johnsonii): inactive; diameter of the inhibition zone (DIZ) (Micrococcus luteus [3]): inactive
6 | CC[C@H](CO)NCc1ccc(-n2ccnc2)cc1 | 12 |  | 18 | 20.4 (≈ 5 µg/mL) | 16 |  | 16 |  | 13 | 16 |  | 18 | 18 | inactive | inactive |  | inactive |  |  | inactive | zone of inhibition at 50000 µg/mL (Bacillus subtilis): 12 mm
